The values that follow come from ChEMBL document CHEMBL1134549, “Original 2-alkylamino-6-halogenoquinazolin-4(3H)-ones and K(ATP) channel activity” (J Med Chem, 2001).

One may read the IC50 as the midpoint of a concentration-inhibition curve.

For one assay, the species on record is Cavia porcellus. The assay is described as follows: In vitro inhibition electrically stimulated guinea pig ileum segment contraction. It is filed as functional. An outline of the steps: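 Coaxial electrical stimulation with rectangular pulses (0.5 ms, 0.1 Hz, 5–25 V); isometric contraction recording. Drugs added at increasing concentrations until maximal effect.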

Assay [1] is filed under the species Rattus norvegicus. The assay is described as follows: In vitro inhibition of 30 mM KCl-induced contraction of rat aorta rings. It is filed as functional.
The species entered for assay [2] is Rattus norvegicus. The assay is described as follows: Myorelaxant activity as percentage residual contractile activity in rat uterus at 10 uM concentration. It is filed as functional. An outline of the steps: (§1)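 Uterus from fed Wistar rats (150–200 g) pretreated the day before with diethylstilboestrol dipropionate i.m. Tissue superfused at 37 °C. Contractions induced by 20 mU oxytocin injections at 10 min intervals, scored as AUC. Baseline (100%) is the mean of the last three constant responses. Each drug concentration tested with at least three injections; mean AUC expressed as percent of the drug-free response.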

The species entered for assay [3] is Rattus norvegicus. The assay is described as follows: Myorelaxant activity as percentage residual contractile activity in rat uterus at 50 uM concentration. It is filed as functional. An outline of the steps:
as §1

Assay [4] is filed under the species Rattus norvegicus. The assay is described as follows: In vitro percentage residual insulin secretion at 50 uM dose from rat pancreatic islets incubated in the presence of 16.7 mM glucose. It is filed as functional. The method in brief: (§2)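 Islets from fed Wistar rats (180–220 g), groups of 10, preincubated 30 min at 37 °C in salt medium with 2.8 mM glucose and 0.5% dialyzed albumin under O2/CO2. Then incubated 90 min at 37 °C with 16.7 mM glucose plus drug. Insulin measured by radioimmunoassay against a rat insulin standard; reported as percentage residual release.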

The species entered for assay [5] is Rattus norvegicus. Put plainly: Percentage residual insulin secretion at 10 uM dose from pancreatic islets incubated in the presence of 16.7 mM glucose. It is filed as functional. The method in brief: as §2
Assay [6] is filed under the species Rattus norvegicus. The assay is described as follows: Myorelaxant activity in rat aorta in the presence 80 mM KCL. It is filed as functional. The method in brief:
(§3)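 Endothelium-denuded transverse aortic rings (3–4 mm) from fed Wistar rats (250–300 g) held under 2 g tension in Krebs-bicarbonate at 37 °C, 95% O2/5% CO2. After 60 min equilibration, contracted with 30 mM or 80 mM KCl; drugs added cumulatively to maximal relaxation, with or without glibenclamide throughout (1 or 10 μM).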

Assay [7] in a line: Myorelaxant activity in rat aorta with 1 uM glibenclamide and 30 mM KCL. It is filed as functional, tissue-based. An outline of the steps:
as §3

Assay [8] is described as follows: Myorelaxant activity in rat aorta with 10 uM glibenclamide and 30 mM KCL. It is filed as functional, tissue-based. An outline of the steps: as §3
The species entered for assay [9] is Rattus norvegicus. The assay is described as follows: Percentage residual insulin secretion at 1 uM dose from pancreatic islets incubated in the presence of 16.7 mM glucose. It is filed as functional. An outline of the steps: as §2

For the compound `C[C@H](Nc1nc(O)c2cc(Cl)ccc2n1)C1CCCCC1`, the IC50 in the assay listed under Cavia porcellus was found to be 15.1 µM; in the assay filed under Rattus norvegicus [1], 2.1 µM. Besides, the figures for the Activity in the assay filed under Rattus norvegicus [2] and in the assay listed under Rattus norvegicus [3] were 102% and 66.5%, respectively. The Secretion is on record as 8.9% in the assay filed under Rattus norvegicus [4] and 43.6% in the assay filed under Rattus norvegicus [5].
With `CC(N/C(=N\C#N)Nc1ccncc1)C(C)(C)C` (configuration not stated) [PINACIDIL ANHYDROUS], the IC50 is 9.2 µM in the assay listed under Cavia porcellus; 16 µM in the assay filed under Rattus norvegicus [6]; 10.4 µM in [7]; 42.5 µM in assay [8]; 0.5 µM in the assay filed under Rattus norvegicus [1]. Further, the Activity in the assay listed under Rattus norvegicus [2] turned out to be 58.1%; in the assay listed under Rattus norvegicus [3] it was 35.5%. In addition, the Secretion turned out to be 97.8% in the assay listed under Rattus norvegicus [9], 92.1% in the assay listed under Rattus norvegicus [4] and 96% in the assay listed under Rattus norvegicus [5].
`CC(C)Nc1nc(O)c2cc(Cl)ccc2n1`: the IC50 in the assay filed under Cavia porcellus came out at 74.1 µM; in the assay filed under Rattus norvegicus [6], 34.3 µM; in the assay filed under Rattus norvegicus [1] it was 17.3 µM. In addition, the Activity in the assay filed under Rattus norvegicus [2] is recorded as 78.7%; in the assay listed under Rattus norvegicus [3] it was 61%. The Secretion in the assay filed under Rattus norvegicus [9] amounted to 80.7%; in the assay filed under Rattus norvegicus [4], 6.6%; in the assay listed under Rattus norvegicus [5], 55.1%.
Consider `Oc1nc(NCc2ccccc2)nc2ccc(I)cc12`, for which the IC50 in the assay listed under Cavia porcellus is 8.7 µM; in the assay listed under Rattus norvegicus [1], 1.4 µM. The Activity in the assay filed under Rattus norvegicus [2] and in the assay filed under Rattus norvegicus [3] was 106% in each case. In addition, the Secretion in the assay filed under Rattus norvegicus [4] is 82.8%.
Consider `CCC(C)Nc1nc(O)c2cc(Cl)ccc2n1` (configuration not stated), for which the figures for the IC50 in the assay listed under Cavia porcellus and in the assay listed under Rattus norvegicus [1] were 44.7 µM and 13.8 µM, respectively. Moreover, the Secretion in the assay listed under Rattus norvegicus [9] is listed as 84.9%; in the assay listed under Rattus norvegicus [4], 6%; in the assay filed under Rattus norvegicus [5], 53.2%.
On to `Oc1nc(NCc2ccccc2)nc2ccc(Cl)cc12`, for which 13.3 µM corresponded to half-maximal inhibition in the assay filed under Cavia porcellus (IC50). The Activity in the assay listed under Rattus norvegicus [2] came out at 94.8%; in the assay listed under Rattus norvegicus [3] it was 98.1%. Besides, the Secretion in the assay filed under Rattus norvegicus [4] turned out to be 82.5%.
As to `C[C@@H](Nc1nc(O)c2cc(Cl)ccc2n1)C1CCCCC1`, the IC50 in the assay listed under Cavia porcellus was 8.2 µM; in the assay listed under Rattus norvegicus [6] it was 18.1 µM; in assay [7] it was greater than 30 µM; in assay [8] it was greater than 30 µM; in the assay filed under Rattus norvegicus [1] it was 5.6 µM. The Activity in the assay filed under Rattus norvegicus [2] was 108%; in the assay listed under Rattus norvegicus [3] it was 90.7%. The Secretion turned out to be 16.5% in the assay filed under Rattus norvegicus [4] and 62.1% in the assay listed under Rattus norvegicus [5].
On to `CC(C)C(C)Nc1nc(O)c2cc(Cl)ccc2n1` (configuration not stated), for which the values for the 50% inhibitory concentration (IC50) in the assay filed under Cavia porcellus and in the assay filed under Rattus norvegicus [1] were 59.2 µM and 16.3 µM, respectively. Moreover, the values for the Secretion in the assay listed under Rattus norvegicus [9], in the assay filed under Rattus norvegicus [4] and in the assay listed under Rattus norvegicus [5] were 81.3%, 10.2% and 61.9%, respectively.
In the case of `C[C@@H](Nc1nc(O)c2cc(Cl)ccc2n1)c1ccccc1`, the half-inhibitory concentration (IC50) in the assay filed under Cavia porcellus stood at 20.2 µM; in the assay listed under Rattus norvegicus [1], 2.8 µM. The Activity is 120% in the assay listed under Rattus norvegicus [2] and 46.5% in the assay listed under Rattus norvegicus [3]. Also, the Secretion in the assay listed under Rattus norvegicus [4] was found to be 35%.
On to `CC(C)Nc1nc(O)c2ccccc2n1`, for which half-maximal inhibition in the assay filed under Rattus norvegicus [1] (IC50) required 67.3 µM. Also, the Secretion in the assay filed under Rattus norvegicus [4] came to 45.6%.
As to `CC1=Nc2ccc(Cl)cc2S(=O)(=O)N1` [DIAZOXIDE], the IC50 is greater than 300 µM in the assay listed under Cavia porcellus; greater than 300 µM in the assay listed under Rattus norvegicus [6]; 85.8 µM in [7]; 163 µM in assay [8]; 19.3 µM in the assay filed under Rattus norvegicus [1]. Further, the values for the Activity in the assay filed under Rattus norvegicus [2] and in the assay filed under Rattus norvegicus [3] were 93.8% and 76.3%, respectively. Further, the Secretion in the assay filed under Rattus norvegicus [9] was 78.9%; in the assay listed under Rattus norvegicus [4] it was 28.8%; in the assay filed under Rattus norvegicus [5], 70%.
In the assay listed under Rattus norvegicus [1], `CC(Nc1nc(O)c2ccccc2n1)C(C)(C)C` (configuration not stated) came in with an IC50 of 12.4 µM. In addition, the Secretion in the assay listed under Rattus norvegicus [4] turned out to be 50.9%.
On to `CC(C)C(C)NC1=NS(=O)(=O)c2cnccc2N1` (configuration not stated), for which the IC50 in the assay listed under Cavia porcellus was greater than 300 µM; in the assay listed under Rattus norvegicus [1] it was 154 µM. In addition, the Secretion in the assay filed under Rattus norvegicus [9] was 70.5%; in the assay listed under Rattus norvegicus [4] it was 7.1%; in the assay listed under Rattus norvegicus [5], 26.8%.
Take `Oc1nc(NCC2CCCCC2)nc2ccc(I)cc12`: the IC50 was 26 µM in the assay filed under Cavia porcellus and 3.9 µM in the assay listed under Rattus norvegicus [1]. Also, the values for the Activity in the assay filed under Rattus norvegicus [2] and in the assay listed under Rattus norvegicus [3] were 96.8% and 97.9%, respectively. The Secretion was 10% in the assay filed under Rattus norvegicus [4] and 65.4% in the assay listed under Rattus norvegicus [5].
Consider `CC(C)Nc1nc(O)c2cc(I)ccc2n1`, for which the IC50 in the assay listed under Cavia porcellus came out at 44.1 µM; in the assay listed under Rattus norvegicus [6], 37.2 µM; in assay [7], 37.3 µM; in assay [8] it was 46.4 µM; in the assay listed under Rattus norvegicus [1] it was 12.1 µM. Further, the values for the Activity in the assay listed under Rattus norvegicus [2] and in the assay listed under Rattus norvegicus [3] were 77.6% and 41%, respectively. Further, the Secretion amounted to 93.7% in the assay filed under Rattus norvegicus [9], 12.2% in the assay filed under Rattus norvegicus [4] and 90.9% in the assay listed under Rattus norvegicus [5].
With `CC(C)C(C)Nc1nc(O)c2cc(I)ccc2n1` (configuration not stated), the IC50 in the assay listed under Cavia porcellus stood at 30.4 µM; in the assay filed under Rattus norvegicus [1], 4.1 µM. Besides, the Secretion in the assay filed under Rattus norvegicus [9] is 94.7%; in the assay listed under Rattus norvegicus [4], 30.6%; in the assay listed under Rattus norvegicus [5], 87.7%.
Take `Oc1nc(NCC2CCCCC2)nc2ccc(Cl)cc12`: the IC50 in the assay filed under Cavia porcellus stood at 23.9 µM; in the assay filed under Rattus norvegicus [1], 2.2 µM. Moreover, the values for the Activity in the assay filed under Rattus norvegicus [2] and in the assay filed under Rattus norvegicus [3] were 86% and 80.3%, respectively. In addition, the Secretion in the assay listed under Rattus norvegicus [4] is on record as 26.5%; in the assay listed under Rattus norvegicus [5], 90.1%.
Take `C[C@H](Nc1nc(O)c2cc(Cl)ccc2n1)c1ccccc1`: the IC50 in the assay listed under Cavia porcellus is 13.2 µM; in the assay listed under Rattus norvegicus [1] it was 1.7 µM. For the same compound, the Activity in the assay listed under Rattus norvegicus [2] is reported as 92.4%; in the assay listed under Rattus norvegicus [3] it was 44.9%. For the same compound, the Secretion in the assay listed under Rattus norvegicus [4] is reported as 12.9%; in the assay filed under Rattus norvegicus [5], 76.9%.
In the assay filed under Rattus norvegicus [1], `Oc1nc(NCc2ccccc2)nc2ccc(Br)cc12` yielded an IC50 of 7.6 µM. Also, the Activity came out at 76.8% in the assay filed under Rattus norvegicus [2] and 76.6% in the assay filed under Rattus norvegicus [3]. Besides, the Secretion in the assay filed under Rattus norvegicus [4] was found to be 75.7%.
For the compound `CCC(C)Nc1nc(O)c2cc(I)ccc2n1` (configuration not stated), the figures for the IC50 in the assay filed under Cavia porcellus and in the assay listed under Rattus norvegicus [1] were 23.6 µM and 8.9 µM, respectively. Besides, the figures for the Secretion in the assay listed under Rattus norvegicus [9], in the assay filed under Rattus norvegicus [4] and in the assay filed under Rattus norvegicus [5] were 94.9%, 11.2% and 77.5%, respectively.
For `Oc1nc(NCc2ccccc2)nc2ccccc12`, in the assay filed under Rattus norvegicus [1], the IC50 turned out to be 43.7 µM. The Activity was 97.2% in the assay listed under Rattus norvegicus [2] and 47.4% in the assay filed under Rattus norvegicus [3]. The Secretion in the assay listed under Rattus norvegicus [4] worked out at 61.8%.
